Activity calls are given as the source filed them. The rule behind the calls is not given here.
Experiments:
[1] = test system: Bacillus cereus; experiment: Antibacterial activity against Bacillus cereus CECT 148 assessed as inhibition of microbial growth at 125 ug/ml incubated for 18 hrs by 2-fold microtiter broth dilution method; type: functional, organism-based
Outline: (§1)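 Compounds in DMSO, ten 2-fold serial dilutions (125 down to 0.24 µg/mL tested). Bacteria at OD620 = 0.001 in Nutrient Broth mixed 1:1 with dilutions. Incubated overnight (18 h) at 28°C or 37°C according to strain. Growth read turbidimetrically at OD620. MIC is the lowest concentration giving complete growth inhibition. Triplicate runs. Tetracycline as reference.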

[2] = test system: Staphylococcus aureus; experiment: Antibacterial activity against Staphylococcus aureus CECT 86 assessed as inhibition of microbial growth at 125 ug/ml incubated for 18 hrs by 2-fold microtiter broth dilution method; type: functional, organism-based; outline: as §1
[3] = test system: Enterococcus faecalis; experiment: Antibacterial activity against Enterococcus faecalis CECT 481 assessed as inhibition of microbial growth at 125 ug/ml incubated for 18 hrs by 2-fold microtiter broth dilution method; type: functional, organism-based; outline: as §1
[4] = test system: Salmonella typhi; experiment: Antibacterial activity against Salmonella typhi CECT 409 assessed as inhibition of microbial growth at 125 ug/ml incubated for 18 hrs by 2-fold microtiter broth dilution method; type: functional, organism-based; settings: Salmonella enterica subsp. enterica serovar Typhi
Outline: (§2)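 Compounds in DMSO, ten 2-fold serial dilutions (125 down to 0.24 µg/mL), mixed 1:1 with bacteria in Nutrient Broth at OD620 = 0.001. Incubated overnight (18 h) at 28 or 37 °C depending on strain. Growth read turbidimetrically at OD620; MIC is the lowest concentration completely inhibiting growth, per CLSI. Triplicate runs; tetracycline reference.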

[5] = test system: Escherichia coli; experiment: Antibacterial activity against Escherichia coli CECT 405 assessed as inhibition of microbial growth at 125 ug/ml incubated for 18 hrs by 2-fold microtiter broth dilution method; type: functional, organism-based; outline: as §1
[6] = test system: Pectobacterium carotovorum; experiment: Antibacterial activity against Erwinia carotovora CECT 225 assessed as inhibition of microbial growth at 125 ug/ml incubated for 18 hrs by 2-fold microtiter broth dilution method; type: functional, organism-based; outline: as §1
[7] = test system: Bacillus subtilis; experiment: Antibacterial activity against Bacillus subtilis CECT 35 assessed as inhibition of microbial growth at 125 ug/ml incubated for 18 hrs by 2-fold microtiter broth dilution method; type: functional, organism-based; outline: as §1
[8] = test system: Escherichia coli; experiment: Antibacterial activity against Escherichia coli CECT 100 assessed as inhibition of microbial growth at 125 ug/ml incubated for 18 hrs by 2-fold microtiter broth dilution method; type: functional, organism-based; outline: as §1
[9] = test system: Bacillus cereus; experiment: Antibacterial activity against Bacillus cereus CECT 148 assessed as inhibition of microbial growth incubated for 18 hrs by 2-fold microtiter broth dilution method; type: functional, organism-based; settings: CECT 148, 18 h; outline: as §1
[10] = test system: Staphylococcus aureus; experiment: Antibacterial activity against Staphylococcus aureus CECT 86 assessed as inhibition of microbial growth incubated for 18 hrs by 2-fold microtiter broth dilution method; type: functional, organism-based; settings: CECT 86, 18 h; outline: as §1
[11] = test system: Enterococcus faecalis; experiment: Antibacterial activity against Enterococcus faecalis CECT 481 assessed as inhibition of microbial growth incubated for 18 hrs by 2-fold microtiter broth dilution method; type: functional, organism-based; settings: CECT 481, 18 h; outline: as §1
[12] = test system: Salmonella typhi; experiment: Antibacterial activity against Salmonella typhi CECT 409 assessed as inhibition of microbial growth incubated for 18 hrs by 2-fold microtiter broth dilution method; type: functional, organism-based, Salmonella enterica subsp. enterica serovar Typhi; settings: Salmonella enterica, CECT 409, 18 h; outline: as §2
[13] = test system: Escherichia coli; experiment: Antibacterial activity against Escherichia coli CECT 405 assessed as inhibition of microbial growth incubated for 18 hrs by 2-fold microtiter broth dilution method; type: functional, organism-based; settings: CECT 405, 18 h; outline: as §1
[14] = test system: Pectobacterium carotovorum; experiment: Antibacterial activity against Erwinia carotovora CECT 225 assessed as inhibition of microbial growth incubated for 18 hrs by 2-fold microtiter broth dilution method; type: functional, organism-based; settings: CECT 225, 18 h; outline: as §1
[15] = test system: Bacillus subtilis; experiment: Antibacterial activity against Bacillus subtilis CECT 35 assessed as inhibition of microbial growth incubated for 18 hrs by 2-fold microtiter broth dilution method; type: functional, organism-based; settings: CECT 35, 18 h; outline: as §1
[16] = test system: Escherichia coli; experiment: Antibacterial activity against Escherichia coli CECT 100 assessed as inhibition of microbial growth incubated for 18 hrs by 2-fold microtiter broth dilution method; type: functional, organism-based; settings: CECT 100, 18 h; outline: as §1
[17] = Cytotoxicity against human neutrophils assessed as reduction in cell viability at 100 uM incubated for 24 hrs by MTT assay; type: cell-based; settings: neutrophil
Outline: (§3)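 Neutrophils from buffy coats of healthy donors were isolated by Ficoll-Hypaque gradient and seeded at 2 x 10⁵ cells/mL in supplemented RPMI. Exposed to 30 or 100 µM for 24 h at 37 °C, then MTT (2 mg/mL in PBS) added for 3 h. Formazan dissolved in DMSO and read at 560 and 630 nm. Mean ± SEM of n=6-9 independent experiments, compared against vehicle.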

[18] = Cytotoxicity against human neutrophils assessed as reduction in cell viability at 30 uM incubated for 24 hrs by MTT assay; type: cell-based; settings: neutrophil; outline: as §3
[19] = Selectivity index, ratio of cytotoxicity against human neutrophils by MTT assay to antibacterial IC50 against Staphylococcus aureus CECT 86; type: toxicity; settings: read-out: Selectivity Index
[20] = Selectivity index, ratio of cytotoxicity against human neutrophils by MTT assay to antibacterial IC50 against Enterococcus faecalis CECT 481; type: toxicity; settings: read-out: Selectivity Index
[21] = Selectivity index, ratio of cytotoxicity against human neutrophils by MTT assay to antibacterial IC50 against Salmonella typhi CECT 409; type: toxicity; settings: read-out: Selectivity Index
[22] = Selectivity index, ratio of cytotoxicity against human neutrophils by MTT assay to antibacterial IC50 against Escherichia coli CECT 405; type: toxicity; settings: read-out: Selectivity Index
[23] = Toxicity in human neutrophils assessed as induction of apoptosis at 30 and 100 uM incubated for 24 hrs by annexin V-FITC and propidium iodide staining based cytofluorometry; type: cell-based; settings: neutrophil
Outline: (§4)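 Freshly isolated donor neutrophils (2 x 10⁶ cells/mL stock, diluted into supplemented RPMI) cultured 24 h with 30 or 100 µM. Stained with annexin V-FITC/propidium iodide; 1 x 10⁴ cells analysed by flow cytometry. Gating: annexin V+/PI− apoptotic, V+/PI+ late apoptotic/necrotic, V−/PI− viable. Mean ± SEM, n=3, compared against vehicle.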

[24] = Toxicity in human neutrophils assessed as cell survival at 30 uM incubated for 24 hrs by annexin V-FITC and propidium iodide staining based cytofluorometry; settings: neutrophil; outline: as §4
[25] = Toxicity in human neutrophils assessed as induction of necrosis at 100 uM incubated for 24 hrs by annexin V-FITC and propidium iodide staining based cytofluorometry; type: cell-based; settings: neutrophil; outline: as §4
[26] = Selectivity index, ratio of cytotoxicity against human neutrophils by annexin V-FITC and propidium iodide staining based cytofluorometry to antibacterial IC50 against Staphylococcus aureus CECT 86; type: toxicity; settings: read-out: Selectivity Index
[27] = Selectivity index, ratio of cytotoxicity against human neutrophils by annexin V-FITC and propidium iodide staining based cytofluorometry to antibacterial IC50 against Enterococcus faecalis CECT 481; type: toxicity; settings: read-out: Selectivity Index
[28] = Selectivity index, ratio of cytotoxicity against human neutrophils by annexin V-FITC and propidium iodide staining based cytofluorometry to antibacterial IC50 against Salmonella typhi CECT 409; type: toxicity; settings: read-out: Selectivity Index
[29] = Selectivity index, ratio of cytotoxicity against human neutrophils by annexin V-FITC and propidium iodide staining based cytofluorometry to antibacterial IC50 against Escherichia coli CECT 405; type: toxicity; settings: read-out: Selectivity Index

## COc1c(Br)cc(C2=C(C(=O)c3ccco3)C(=O)O/C2=C\c2ccc(O)c(Br)c2)cc1Br
[1]
  growth inhibition (GI): inactive
[2]
  growth inhibition (GI): inactive
[3]
  growth inhibition (GI): inactive
[4]
  growth inhibition (GI): inactive
[5]
  growth inhibition (GI): inactive
[6]
  growth inhibition (GI): inactive
[7]
  growth inhibition (GI): inactive
[8]
  growth inhibition (GI): inactive

## COc1c(Br)cc(C2=C(C(=O)c3cc(Br)c(O)c(Br)c3)C(=O)O/C2=C\c2cc(Br)c(O)c(Br)c2)cc1Br
[1]
  growth inhibition (GI): inactive
[2]
  growth inhibition (GI): inactive
[3]
  growth inhibition (GI): inactive
[4]
  growth inhibition (GI): inactive
[5]
  growth inhibition (GI): inactive
[6]
  growth inhibition (GI): inactive
[7]
  growth inhibition (GI): inactive
[8]
  growth inhibition (GI): inactive

## COc1c(Br)cc(C2=C(C(=O)c3ccc(O)c(Br)c3)C(=O)O/C2=C\c2ccc(O)c(Br)c2)cc1Br
[1]
  growth inhibition (GI): inactive
[2]
  growth inhibition (GI): inactive
[3]
  growth inhibition (GI): inactive
[4]
  growth inhibition (GI): inactive
[5]
  growth inhibition (GI): inactive
[6]
  growth inhibition (GI): inactive
[7]
  growth inhibition (GI): inactive
[8]
  growth inhibition (GI): inactive

## O=C1O/C(=C\c2ccc(O)c(Br)c2)C(c2cc(Br)c(O)c(Br)c2)=C1C(=O)c1ccc(O)c(Br)c1
[9]
  IC50: 2.72 µM
  MIC: 1.95 mg/L
[10]
  IC50: 2.72 µM
  MIC: 1.95 mg/L
[11]
  IC50: 2.72 µM
  MIC: 1.95 mg/L
[12]
  IC50: 2.72 µM
  MIC: 1.95 mg/L
[13]
  IC50: 2.72 µM
  MIC: 1.95 mg/L
[14]
  MIC: 125 mg/L
[15]
  MIC: 125 mg/L
[16]
  IC50: > 175 µM
  MIC: > 125 mg/L
[17]
  Activity: Toxic
[18]
  Activity: Non-toxic
[19]
  selectivity ratio: 5
[20]
  selectivity ratio: 5
[21]
  selectivity ratio: 5
[22]
  selectivity ratio: 5
[23]
  Activity: Non-toxic
[24]
  Activity: Non-toxic
[25]
  Activity: 36%
[26]
  selectivity ratio: 5
[27]
  selectivity ratio: 5
[28]
  selectivity ratio: 5
[29]
  selectivity ratio: 5

## COc1ccc(C2=C(C(=O)c3cc(Br)c(O)c(Br)c3)C(=O)O/C2=C\c2cc(Br)c(O)c(Br)c2)cc1
[1]
  growth inhibition (GI): inactive
[2]
  growth inhibition (GI): inactive
[3]
  growth inhibition (GI): inactive
[4]
  growth inhibition (GI): inactive
[5]
  growth inhibition (GI): inactive
[6]
  growth inhibition (GI): inactive
[7]
  growth inhibition (GI): inactive
[8]
  growth inhibition (GI): inactive

Source: ChEMBL document CHEMBL3585302, “Synthesis and antibacterial activities of cadiolides A, B and C and analogues” (Bioorg Med Chem, 2015)
